Assay outcomes: PubChem BioAssay, Sanford-Burnham Center for Chemical Genomics
PMI act satM6P: increases human PMI activity with near-saturating mannose 6-phosphate | P34949 | coupled PMI enzyme assay, resazurin fluorescence, 20 min; hits give high values; 1 = untreated enzyme, 0 = substrate-free blank | activation factor at 20 µM | actives 0.34% (n = 190,000) | AID 1216;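 active = activation factor of 2 or more at 20 µM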
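Material: human phosphomannose isomerase with PGI, G6PDH, diaphorase coupling enzymes / Reagent: Man-6-P substrate 1.0 mM / Dosing: single compound dose of 20 µM, 1% DMSO final / Incubation: enzyme reaction with compound 20 min at room temperature / Signal: resorufin fluorescence (Ex 544/Em 590 nm) from resazurin via diaphorase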
PMI activator: increases human mannose-6-phosphate isomerase activity. P34949. purified human PMI, coupled resazurin fluorescence, 20 min; hits give high values; 1 = vehicle control, 0 substrate-free wells. activation factor at 20 µM. actives 0.005% (n = 190,000). AID 1214;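 active = activation factor of 2 or more at 20 µM, relative to plate controls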
TNAP inh hi DEA: blocks human TNAP under high phosphate acceptor concentration. P05186. purified TNAP, CDP-star luminescence, 1 M DEA. inhibition, % at 20 µM. actives 0.03% (n = 200,000). AID 1135;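 active = over 50% inhibition of tissue-nonspecific alkaline phosphatase at 20 µM in the single-dose screen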
Target sequence (P05186 whole entry, looked up): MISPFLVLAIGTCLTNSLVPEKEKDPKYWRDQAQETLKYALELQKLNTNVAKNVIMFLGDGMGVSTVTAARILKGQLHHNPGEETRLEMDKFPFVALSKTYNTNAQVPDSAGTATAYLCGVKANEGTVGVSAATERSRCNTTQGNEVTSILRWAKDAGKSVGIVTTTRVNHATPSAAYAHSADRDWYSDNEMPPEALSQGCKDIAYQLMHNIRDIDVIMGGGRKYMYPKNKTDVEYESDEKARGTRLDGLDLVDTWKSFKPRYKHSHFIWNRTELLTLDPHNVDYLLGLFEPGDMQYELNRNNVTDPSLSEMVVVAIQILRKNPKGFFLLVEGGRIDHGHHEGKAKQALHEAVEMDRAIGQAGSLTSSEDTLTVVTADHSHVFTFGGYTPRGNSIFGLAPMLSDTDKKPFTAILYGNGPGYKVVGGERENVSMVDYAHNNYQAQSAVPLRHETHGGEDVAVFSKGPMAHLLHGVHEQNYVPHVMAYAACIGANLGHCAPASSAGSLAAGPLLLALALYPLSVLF
TNAP inh noacc: blocks human TNAP activity with no phosphate acceptor present; AID 1012; P05186; inhibition, % at 20 µM; purified TNAP, CDP-star luminescence, 30 min; actives 0.26% (n = 200,000);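 active = tissue-nonspecific alkaline phosphatase inhibition above about 50% at 20 µM in the single-dose screen, limit read from the data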
TNAP act hiacc: increases human TNAP activity under high phosphate acceptor concentration; P05186; purified TNAP, CDP-star luminescence, 1 M DEA, 30 min; hits give high values; 0 = EDTA background, 1 = DMSO-only activity; activation factor at 20 µM; 200,000 tested, under 10 active;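 active = activation factor at least 2 at 20 µM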
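Dosing: 20 µM single point. System: human TNAP. Amount: TNAP 1/800 final. Incubation: 30 min, room temperature. Read-out: TNAP activation factor scaled between EDTA and DMSO control wells. Signal: luminescence from CDP-star hydrolysis. Medium: 1 M DEA, pH 9.8, Mg2+, Zn2+. Control set: EDTA negative control, DMSO positive control.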
Each line names hits and unclear results; the compound was inactive in the other large screens. The list is not random: actives were taken first. Their share in the collection is about 0.64%.

COc1cc(-c2nc(S(=O)(=O)c3ccc(C)cc3)c(N(C)C)o2)cc(OC)c1OC	PMI act satM6P 2
COc1ccc(-c2cc(C(=O)O)nc3ccc4ccccc4c23)cc1OC	none
O=[N+]([O-])c1cc2c(cc1/C=N/NS(=O)(=O)c1ccc(Br)cc1)OCO2	none
Cc1nn(C(=O)c2ccccc2)c2c1C(=O)CC(C)(C)C2	TNAP inh noacc 56
CCC(=O)n1nc(-c2ccc(Cl)cc2)nc1N	TNAP inh noacc 59
Cc1cc(C)c2nc(SC3CCOC3=O)cc(C)c2c1 (configuration not stated)	PMI act satM6P 2.5
c1ccc(-c2csc(Nc3ncccn3)n2)cc1	none
CSc1nc(-c2ccccc2)nn1S(=O)(=O)c1ccccc1	TNAP inh noacc 54
CC(C)(C)c1nc(S(=O)(=O)c2ccc(Cl)cc2)c(N2CCOCC2)o1	PMI act satM6P 2.1
Cc1ccc(N=C2NC(=O)/C(=C/C=C/c3ccco3)S2)cc1	none
COC(=O)c1ccc(Cn2cnc3c(sc4nc(N5CCOCC5)c5c(c43)CCCC5)c2=O)o1	none
CN(C)c1ncc(/C=C2/C(=O)NC(=S)N(C3CCCCC3)C2=O)cn1	PMI act satM6P 2
COC1(c2cc(-c3ccccc3)nc(N)n2)CCCCC1	none
CO/N=C\CC(=O)Nc1ccc(Cl)cc1Cl	none
Oc1ccc(-c2nc3ccc4ccccc4c3c3c2CCC3)cc1O	TNAP inh noacc 50
CSc1nc(C)c(C(=O)C[n+]2ccc(C)cc2)cc1C#N	none
CSCc1cc(N2CCOCC2)nc(SCc2ccc(Cl)c(Cl)c2)n1	PMI act satM6P 2
CC(C)NC[C@@H](O)c1ccc(O)c(O)c1	TNAP inh noacc 71
COc1cc(/C=N\NC(=O)c2ccc(=O)[nH]n2)cc(OC)c1OC	none
Cc1nc(SCC(=O)Nc2ccccn2)n[nH]1	none
COCCCNC(=O)c1ccc(N2CCCC2)c(NS(=O)(=O)c2ccc(C)cc2)c1	PMI act satM6P 2.2
O=C(O)c1cccc(N/N=C/c2sc(N3CCOCC3)nc2-c2ccccc2)c1	PMI act satM6P 2.5
O=C(N/N=C/c1ccc(O)c(O)c1)c1ccc(CSc2cccc3cccnc23)cc1	TNAP inh noacc 57
O=[N+]([O-])c1ccc(/C=N/NS(=O)(=O)c2ccc(Cl)cc2)o1	PMI act satM6P 2.2
COc1ccccc1CNCc1cc(OC)c(OC)c(OC)c1	none
O=C1c2c(O)cc(O)cc2O[C@H](c2ccc(O)c(O)c2)[C@@H]1O	TNAP inh noacc 70
C(=N\Nc1ccccn1)/c1ccc(N2CCOCC2)cc1	none
O=C(/C=C/c1ccc(O)c(O)c1)c1ccc(S(=O)(=O)N2CCCCCC2)cc1	TNAP inh noacc 57
O=C(COC(=O)CNS(=O)(=O)/C=C/c1ccccc1)Nc1cccc2ccccc12	none
O=C(CSc1n[nH]c(-c2ccccc2Br)n1)NCCN1C(=O)CSC1=O	TNAP inh noacc 84
CCOC(=O)C(NCc1ccccc1)(NC(=O)c1ccccc1)C(F)(F)F (configuration not stated)	none
CCc1nn(-c2ccccc2)c2c1-c1cc(OC)c(OC)cc1C1(N2)C(=O)Nc2ccccc21 (configuration not stated)	none
CCCCc1c(C)nc2ccc(Br)cc2c1SC(N)N	PMI act satM6P 2.2
Cc1cc(=S)cc(C)n1CCO	PMI act satM6P 2.4
COc1ccc2nc(-n3c(O)c(C4=c5ccccc5=NC4=O)[nH]c3=S)sc2c1	TNAP inh hi DEA 88
CCOC(=O)C1=NN(N=O)C2(CC(=O)N(c3cc(C)cc(C)c3)C2=O)C1 (configuration not stated)	PMI act satM6P 2.2
Cc1ccc(-c2[nH]nc3c2C(c2ccc(OC(=O)N4CCOCC4)cc2)C(C#N)=C(N)O3)cc1 (configuration not stated)	none
O=C(CSc1n[nH]c(-c2ccc(Cl)cc2Cl)n1)Nc1ccccn1	TNAP inh noacc 93
Fc1ccc(-c2n[nH]c(=S)c3ccccc23)cc1	PMI act satM6P 2.4
CCOC(=O)c1c(-c2ccccc2Cl)csc1NC(=O)CSc1nc(C)cc(=O)[nH]1	none
O=C(N/N=C/c1ccc(O)cc1)c1cc(-c2ccc3c(c2)OCO3)n[nH]1	TNAP inh noacc 91
Cc1ccc(S(=O)(=O)N2CCN(C(C(=O)Nc3ccc(F)cc3)c3ccccc3)CC2)cc1 (configuration not stated)	none
CCCCCCCCCCSc1n[nH]c(NC(C)=O)n1	none
